{"source": "ChEMBL document CHEMBL4765245", "about": "(Eur J Med Chem, 2020)", "key": {"[1]": {"assay": "Selectivity index, ratio of CC50 for human HeLa cells to IC50 for Rhinovirus A2 infected in HeLa cell line assessed as inhibition of virus-induced cytopathic effect", "format": "toxicity", "conditions": "read-out: Selectivity Index"}, "Coxsackievirus B3 [2]": {"test_system": "Coxsackievirus B3", "assay": "Antiviral activity against pleconaril-resistant Coxsackievirus B3 97927 11207K/I1092 mutant infected in human HeLa cell line assessed as inhibition of virus-induced cytopathic effect measured after 48 hrs by crystal violet uptake assay", "format": "functional, organism-based", "conditions": "read-out: IC50", "outline": "(§1)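 HeLa Ohio monolayers, 2 days old and confluent, in MEM with 2% FCS. Serial half-log compound dilutions from 100 μM were added just before CVB3 infection. Activity was calculated per Pauwels against six cell and six virus controls; mean IC50 from ≥3 experiments.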"}, "[3]": {"assay": "AUC (0 to infinity) in Balb/c mouse at 100 mg/kg, IG measured upto 7 hrs by HPLC-MS method", "format": "ADME, organism-based", "parameters": "route […], dose 100 mg/kg, time <=7", "conditions": "in vivo, po", "outline": "(§2)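 Male BALB/c mice (~20 g), food withheld 1 h before and after dosing; single 100 mg/kg intragastric dose as suspension in 0.5% CMC with one drop Tween-80. Blood taken at 0.5, 1, 2, 3, 5, 7 h (3 animals per time point); plasma MeCN-precipitated, HPLC-MS (ESI positive). Non-compartmental analysis: AUC by trapezium with extrapolation; CL = dose/AUC; Vd = CL/kel.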"}, "[4]": {"assay": "Selectivity index, ratio of CC50 for human HeLa cells to IC50 for Coxsackievirus B3 Nancy infected in HeLa cell line assessed as inhibition of virus-induced cytopathic effect", "format": "toxicity", "conditions": "read-out: Selectivity Index", "outline": "(§3)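 SI calculated as CC50/IC50. Cytotoxicity: 2-day-old confluent HeLa Ohio monolayers were exposed to half-log dilutions from 100 μM in 2% FCS MEM for 72 h at 37 °C, then crystal violet stained, eluted and read at 550/630 nm. Antiviral: compound added just before CVB3 infection of 2-day-old HeLa; CPE scored by crystal violet at 48 h (Pauwels formula). Means from ≥3 tests each.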"}, "[5]": {"assay": "Selectivity index, ratio of CC50 for human HeLa cells to IC50 for Coxsackievirus B3 97927 wild type infected in HeLa cell line assessed as inhibition of virus-induced cytopathic effect", "format": "toxicity", "conditions": "read-out: Selectivity Index", "outline": "as §3"}, "Coxsackievirus B3 [6]": {"test_system": "Coxsackievirus B3", "assay": "Antiviral activity against Coxsackievirus B3 Nancy infected in human HeLa cell line assessed as inhibition of virus-induced cytopathic effect measured after 48 hrs by crystal violet uptake assay", "format": "functional, organism-based", "conditions": "Enterovirus B, Nancy, HeLa, 48 h; read-out: IC50", "outline": "as §1"}, "[7]": {"assay": "Volume of distribution in Balb/c mouse at 100 mg/kg, IG measured upto 7 hrs by HPLC-MS method", "format": "ADME, organism-based", "conditions": "in vivo, po", "outline": "as §2"}, "rhinovirus B14": {"test_system": "rhinovirus B14", "assay": "Antiviral activity against Rhinovirus B14 infected in human HeLa cell line assessed as inhibition of virus-induced cytopathic effect measured after 72 hrs by crystal violet uptake assay", "format": "functional, organism-based", "conditions": "Rhinovirus B, HeLa, 72 h; read-out: IC50", "outline": "(§4)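 HeLa Ohio monolayers, 1 day old, in 2% FCS medium. Compound added as serial half-log dilutions from 100 μM immediately before rhinovirus infection. Activity calculated per Pauwels; IC50 is the mean of at least 3 experiments.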"}, "[8]": {"assay": "Clearance in Balb/c mouse at 100 mg/kg, IG measured upto 7 hrs by HPLC-MS method", "format": "ADME, organism-based", "conditions": "in vivo, po", "outline": "as §2"}, "Coxsackievirus B3 [9]": {"test_system": "Coxsackievirus B3", "assay": "Antiviral activity against pleconaril-resistant Coxsackievirus B3 97927 11207T/I1092 mutant infected in human HeLa cell line assessed as inhibition of virus-induced cytopathic effect measured after 48 hrs by crystal violet uptake assay", "format": "functional, organism-based", "conditions": "read-out: IC50", "outline": "as §1"}, "[10]": {"assay": "Mutagenicity in Escherichia coli PQ37 at 10 mg/ml by SOS-chromotest", "format": "toxicity"}, "[11]": {"assay": "Selectivity index, ratio of CC50 for human HeLa cells to IC50 for Rhinovirus B5 infected in HeLa cell line assessed as inhibition of virus-induced cytopathic effect", "format": "toxicity", "conditions": "read-out: Selectivity Index"}, "rhinovirus B5": {"test_system": "rhinovirus B5", "assay": "Antiviral activity against Rhinovirus B5 infected in human HeLa cell line assessed as inhibition of virus-induced cytopathic effect measured after 72 hrs by crystal violet uptake assay", "format": "functional, organism-based", "conditions": "Rhinovirus B, HeLa, 72 h; read-out: IC50", "outline": "as §4, with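 “infection. CPE read at 72 h by crystal violet staining, elution and OD 550/630 nm, with six cell and six virus controls per plate.” for “infection.”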"}, "[12]": {"assay": "Genotoxicity in Escherichia coli PQ37 assessed as zone of inhibition at 10 mg/ml measured on day 3 by SOS-chromo0test relative to control", "format": "toxicity", "conditions": "72 h, time 3 day"}, "rhinovirus A2": {"test_system": "rhinovirus A2", "assay": "Antiviral activity against Rhinovirus A2 infected in human HeLa cell line assessed as inhibition of virus-induced cytopathic effect measured after 72 hrs by crystal violet uptake assay", "format": "functional, organism-based", "conditions": "Rhinovirus A, HeLa, 72 h; read-out: IC50", "outline": "as §4"}, "[13]": {"assay": "Selectivity index, ratio of CC50 for human HeLa cells to IC50 for Rhinovirus B14 infected in HeLa cell line assessed as inhibition of virus-induced cytopathic effect", "format": "toxicity", "conditions": "read-out: Selectivity Index"}, "[14]": {"assay": "Elimination rate constant in Balb/c mouse at 100 mg/kg, IG measured upto 7 hrs by HPLC-MS method", "format": "ADME, organism-based", "conditions": "in vivo, po", "outline": "as §2"}, "[15]": {"assay": "Selectivity index, ratio of CC50 for human HeLa cells to IC50 for pleconaril-resistant Coxsackievirus B3 97927 11207K/I1092 mutant infected in HeLa cell line assessed as inhibition of virus-induced cytopathic effect", "format": "toxicity", "conditions": "read-out: Selectivity Index", "outline": "as §3"}, "[16]": {"assay": "Selectivity index, ratio of CC50 for human HeLa cells to IC50 for pleconaril-resistant Coxsackievirus B3 97927 11207M/I1092 mutant infected in HeLa cell line assessed as inhibition of virus-induced cytopathic effect", "format": "toxicity", "conditions": "read-out: Selectivity Index", "outline": "as §3"}, "[17]": {"assay": "Selectivity index, ratio of CC50 for human HeLa cells to IC50 for pleconaril-resistant Coxsackievirus B3 97927 11207T/I1092 mutant infected in HeLa cell line assessed as inhibition of virus-induced cytopathic effect", "format": "toxicity", "conditions": "read-out: Selectivity Index", "outline": "as §3"}, "Coxsackievirus B3 [18]": {"test_system": "Coxsackievirus B3", "assay": "Antiviral activity against wild type Coxsackievirus B3 97927 infected in human HeLa cell line assessed as inhibition of virus-induced cytopathic effect measured after 48 hrs by crystal violet uptake assay", "format": "functional, organism-based", "conditions": "Enterovirus B, 97927, HeLa, 48 h; read-out: IC50", "outline": "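Coxsackievirus B3 infection of 2-day-old HeLa Ohio monolayers in 2% FCS medium. Half-log dilutions from 100 μM added just before infection; guanidine hydrochloride served as positive control. Antiviral activity calculated per Pauwels; IC50 is the mean of at least 3 separate tests.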"}, "Coxsackievirus B3 [19]": {"test_system": "Coxsackievirus B3", "assay": "Antiviral activity against pleconaril-resistant Coxsackievirus B3 97927 11207M/I1092 mutant infected in human HeLa cell line assessed as inhibition of virus-induced cytopathic effect measured after 48 hrs by crystal violet uptake assay", "format": "functional, organism-based", "outline": "as §1"}, "HeLa": {"test_system": "HeLa", "assay": "Cytotoxicity against human HeLa cells assessed as reduction in cell viability incubated for 72 hrs measured by crystal violet based micro plate reader method", "conditions": "hela, 72 h", "outline": "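Two-day-old confluent HeLa Ohio monolayers exposed to half-log dilutions (100 μM downward) in 2% FCS medium for 72 h at 37 °C, 5% CO2. Cells fixed and stained with crystal violet/formalin, dye eluted with acidified citrate-ethanol, OD read at 550/630 nm. Viability expressed relative to six mock-treated controls; CC50 is the mean of at least 3 tests.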"}}}
{"smiles": "Cc1cc(-c2noc(C(F)(F)F)n2)ccc1OCCCc1cc(C(=O)N(C)C)no1", "values": [{"measurement": "selectivity ratio", "setting": "[1]", "result": 15.6}, {"measurement": "IC50", "setting": "Coxsackievirus B3 [2]", "result": 4790, "unit": "nM"}, {"measurement": "AUC", "setting": "[3]", "result": 3015.5, "unit": "ng·h/mL"}, {"measurement": "selectivity ratio", "setting": "[4]", "result": 4.9}, {"measurement": "selectivity ratio", "setting": "[5]", "result": 669}, {"measurement": "IC50", "setting": "Coxsackievirus B3 [6]", "result": 2760, "unit": "nM"}, {"measurement": "Vd", "setting": "[7]", "result": 1.52, "unit": "L"}, {"measurement": "IC50", "setting": "rhinovirus B14", "result": 90, "unit": "nM"}, {"measurement": "clearance", "setting": "[8]", "result": 0.66, "unit": "L/h"}, {"measurement": "IC50", "setting": "Coxsackievirus B3 [9]", "result": 10, "unit": "nM"}, {"measurement": "Activity", "setting": "[10]", "result": "Non-Toxic"}, {"measurement": "selectivity ratio", "setting": "[11]", "result": 2.6}, {"measurement": "IC50", "setting": "rhinovirus B5", "result": 5250, "unit": "nM"}, {"measurement": "inhibition zone (IZ)", "setting": "[12]", "result": 0, "unit": "mm"}, {"measurement": "IC50", "setting": "rhinovirus A2", "result": 860, "unit": "nM"}, {"measurement": "selectivity ratio", "setting": "[13]", "result": 149}, {"measurement": "Kel", "setting": "[14]", "result": 0.4373, "unit": "h⁻¹"}, {"measurement": "selectivity ratio", "setting": "[15]", "result": 2.8}, {"measurement": "selectivity ratio", "setting": "[16]", "result": 1340}, {"measurement": "selectivity ratio", "setting": "[17]", "result": 1340}, {"measurement": "IC50", "setting": "Coxsackievirus B3 [18]", "result": 20, "unit": "nM"}, {"measurement": "IC50", "setting": "Coxsackievirus B3 [19]", "result": 10, "unit": "nM"}, {"measurement": "CC50", "setting": "HeLa", "result": 13400, "unit": "nM"}]}
